In article PMC5626417 (International Journal of Nanomedicine, 2017):
Blank lines part the entries; values can stand above or below the molecule they belong to. Ends that are not written are not given here.

Key:
[1] = In vivo plasma concentration and bio-distribution of PTX; set-up: species or system BALB/c mice; conditions: mice, HPLC
How it was run: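 Female BALB/c mice (4–6 weeks, 18–22 g) carried subcutaneous HeLa xenografts (5×10^6 cells) grown to ~50 mm3. Filtered formulations (100 μL) were dosed daily via tail vein for 2 weeks. Blood and organs (lung, liver, kidney, heart, spleen) were saline-washed, weighed and stored at −20°C. Plasma and homogenates were methanol-precipitated and spun at 12,000 rpm for 10 min; PTX was quantified by C18 HPLC at 227 nm.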

HeLa cells [2] = conditions: after 20 hours of incubation with 1 μM (0.854 μg/mL) PTX; cited from earlier work
[3] = system: L292 cells, HCT cells, A594 cells, Hep-G2 cells, and HSC cells; experiment: Cytotoxicity of Rq and Rq/PTX on other cell types; type: cell-based; conditions: 24 hours incubation with 1,000 μM Rq; Figure S2
HeLa cells [4] = experiment: Cytotoxicity of CPP; type: cell-based, Human; conditions: MTT, 3 and 24 hours incubation, up to 1,000 μM
How it was run: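 HeLa cells seeded at 5×10^3/well and grown 24 h. Exposed to peptide at 50–1,000 μM for 3 h, washed twice with PBS, then given fresh medium for 24 h. A parallel arm used 100 and 1,000 μM for 24 h. Viability by MTT (3 h, DMSO solubilisation, OD492), expressed as percent of untreated cells.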

HeLa cells [5] = experiment: Cellular uptake and distribution by fluorescence / confocal microscopy; type: cell-based, Human; conditions: 10 and 100 μM, 30 minutes, 37°C, serum-free medium
How it was run: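 HeLa cells (4×10^4) on coverslips, 24 h, then FITC-labelled peptide or FITC alone at 10 or 100 μM in serum-free medium, 37°C for 30 min. Washed twice in PBS with heparin to strip surface-bound peptide, fixed in 4% PFA. For widefield imaging, nuclei were DAPI-stained; for intracellular distribution, cells were imaged by confocal microscopy immediately after fixation.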

- PTX level in tissues (organs) ([1]; after 2 weeks of daily tail vein treatment, tissue homogenate): accumulated in liver, kidney, and heart
- drop in the PTX concentration in plasma ([1]; tail vein injection, 30 minutes versus 24 hours after injection): sharply decreased
Molecule: CC(=O)O[C@H]1C(=O)[C@@]2(C)[C@H]([C@H](OC(=O)c3ccccc3)[C@]3(O)C[C@H](OC(=O)[C@H](O)[C@@H](NC(=O)c4ccccc4)c4ccccc4)C(C)=C1C3(C)C)[C@]1(OC(C)=O)CO[C@@H]1C[C@@H]2O [PTX, paclitaxel]
- intracellular PTX concentration (HeLa cells [2]): 0.206 mg/mL

Molecule: RRRRQWWQW [Rq]
- cell viability of other cell types after incubation with Rq [3]: no significant decrease in the cell viability
- cell viability after incubation with Rq (HeLa cells [4]): Nearly all the cells were viable

Molecule: fluorescein isothiocyanate [FITC]
- green fluorescence in cells (fluorescence microscopy) (HeLa cells [5]): no fluorescence was observed
